According to ChEMBL document CHEMBL4028873, “The Discovery of a Dual TTK Protein Kinase/CDC2-Like Kinase (CLK2) Inhibitor for the Treatment of Triple Negative Breast Cancer Initiated from a Phenotypic Screen” (J Med Chem, 2017):
Calls of active or inactive are those of the source. The calls are words filed in the database; no cut-off is given here.

Tests used:
[1] = molecular target: T1, Dual specificity tyrosine-phosphorylation-regulated kinase 3 (Homo sapiens, UniProt O43781); assay: Inhibition of human full length recombinant GST-tagged DYRK3 expressed in baculovirus by Z'-LYTE assay
T1 sequence (O43781 whole entry): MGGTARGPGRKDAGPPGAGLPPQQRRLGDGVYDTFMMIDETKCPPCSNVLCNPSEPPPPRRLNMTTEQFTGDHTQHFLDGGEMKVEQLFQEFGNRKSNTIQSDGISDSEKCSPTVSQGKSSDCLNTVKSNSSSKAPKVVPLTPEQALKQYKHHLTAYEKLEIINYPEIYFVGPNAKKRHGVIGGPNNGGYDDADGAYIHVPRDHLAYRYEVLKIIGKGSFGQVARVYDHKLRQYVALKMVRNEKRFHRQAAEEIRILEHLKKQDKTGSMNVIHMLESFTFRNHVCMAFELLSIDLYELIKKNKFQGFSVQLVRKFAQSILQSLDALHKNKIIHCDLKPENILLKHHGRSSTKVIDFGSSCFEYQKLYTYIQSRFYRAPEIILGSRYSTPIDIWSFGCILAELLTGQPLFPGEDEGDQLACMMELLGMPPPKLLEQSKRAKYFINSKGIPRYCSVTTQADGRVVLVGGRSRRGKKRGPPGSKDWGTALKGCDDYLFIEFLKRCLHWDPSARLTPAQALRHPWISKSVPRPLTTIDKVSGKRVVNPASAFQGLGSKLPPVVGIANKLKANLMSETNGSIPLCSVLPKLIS

[2] = system: MDA-MB-231; assay: Antiproliferative activity against human MDA-MB-231 cells after 3 days by CellTiter-Glo assay; format: functional, cell-based
Summary of the method: (§1)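 Cell lines kept in vendor-recommended growth media; 3-day compound exposure, then CellTiter-Glo luminescence read. Percent inhibition per concentration normalized to DMSO control, triplicate wells.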

[3] = system: Mus musculus; assay: Toxicity in SCID mouse xenografted with human CAL51 cells assessed as loss in body weight at 10 mg/kg, iv administered every 3 days for 16 days relative to control; format: organism-based; conditions: in vivo
[4] = system: Mus musculus; assay: Toxicity in SCID mouse xenografted with human CAL51 cells assessed as loss in body weight at 20 mg/kg, iv administered every 7 days for 16 days relative to control; format: organism-based; conditions: in vivo
[5] = Clearance in rat at 2 mg/kg, iv; format: ADME, organism-based; conditions: in vivo
[6] = system: MDA-MB-361; assay: Antiproliferative activity against human MDA-MB-361 cells after 3 days by CellTiter-Glo assay; format: cell-based; conditions: mda-mb-361, 72 h; summary of the method: as §1
[7] = system: MDA-MB-468; assay: Antiproliferative activity against human MDA-MB-468 cells after 3 days by CellTiter-Glo assay; format: functional, cell-based; summary of the method: as §1
[8] = molecular target: T2, Phosphorylase b kinase gamma catalytic chain, skeletal muscle/heart isoform (Homo sapiens, UniProt Q16816); conditions: 3 uM
T2 sequence (Q16816 whole entry, looked up, canonical isoform): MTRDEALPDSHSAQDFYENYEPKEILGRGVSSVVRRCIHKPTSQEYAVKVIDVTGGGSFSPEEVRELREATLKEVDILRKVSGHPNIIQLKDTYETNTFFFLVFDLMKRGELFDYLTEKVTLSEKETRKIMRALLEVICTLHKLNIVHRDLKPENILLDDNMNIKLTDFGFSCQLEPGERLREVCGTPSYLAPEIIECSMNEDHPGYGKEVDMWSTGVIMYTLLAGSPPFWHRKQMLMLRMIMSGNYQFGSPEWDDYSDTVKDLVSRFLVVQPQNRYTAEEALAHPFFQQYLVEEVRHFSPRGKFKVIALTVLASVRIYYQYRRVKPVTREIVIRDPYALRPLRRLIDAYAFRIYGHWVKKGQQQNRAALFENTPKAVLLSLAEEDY

[9] = molecular target: T2, Phosphorylase b kinase gamma catalytic chain, skeletal muscle/heart isoform; assay: Binding affinity to PHKG1 in human HCT116 cells at 3 uM after 1 hr by LC-MS/MS analysis relative to control; format: cell-based
Summary of the method: (§2)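 ActivX KiNative cellular kinase profiling. HCT-116 cells were grown in RPMI-1640 with 10% FBS and exposed to compound at 3 μM for 1 h, with DMSO-only controls. Cells were then washed with ice-cold PBS, scraped, pelleted and stored at −80 °C. Kinase binding was reported as percent occupancy relative to the untreated controls.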

[10] = molecular target: T3, c-Jun N-terminal kinase, JNK (Homo sapiens, UniProt P45983+P53779+P45984); assay: Binding affinity to JNK1/JNK2/JNK3 in human HCT116 cell lysate at 3 uM after 1 hr by LC-MS/MS analysis; summary of the method: as §2
[11] = Clearance in SCID mouse at 5 mg/kg, iv; format: ADME, organism-based; conditions: in vivo
[12] = Metabolic stability in human liver S9 fraction assessed as percent of compound remaining after 60 mins; format: ADME, tissue-based; conditions: read-out: Stability
[13] = molecular target: Dual specificity tyrosine-phosphorylation-regulated kinase 1B (Homo sapiens, UniProt Q9Y463); assay: Inhibition of full length human recombinant GST-tagged DYRK1B expressed in baculovirus by Z'-LYTE assay
Dual specificity tyrosine-phosphorylation-regulated kinase 1B, sequence (Q9Y463 whole entry): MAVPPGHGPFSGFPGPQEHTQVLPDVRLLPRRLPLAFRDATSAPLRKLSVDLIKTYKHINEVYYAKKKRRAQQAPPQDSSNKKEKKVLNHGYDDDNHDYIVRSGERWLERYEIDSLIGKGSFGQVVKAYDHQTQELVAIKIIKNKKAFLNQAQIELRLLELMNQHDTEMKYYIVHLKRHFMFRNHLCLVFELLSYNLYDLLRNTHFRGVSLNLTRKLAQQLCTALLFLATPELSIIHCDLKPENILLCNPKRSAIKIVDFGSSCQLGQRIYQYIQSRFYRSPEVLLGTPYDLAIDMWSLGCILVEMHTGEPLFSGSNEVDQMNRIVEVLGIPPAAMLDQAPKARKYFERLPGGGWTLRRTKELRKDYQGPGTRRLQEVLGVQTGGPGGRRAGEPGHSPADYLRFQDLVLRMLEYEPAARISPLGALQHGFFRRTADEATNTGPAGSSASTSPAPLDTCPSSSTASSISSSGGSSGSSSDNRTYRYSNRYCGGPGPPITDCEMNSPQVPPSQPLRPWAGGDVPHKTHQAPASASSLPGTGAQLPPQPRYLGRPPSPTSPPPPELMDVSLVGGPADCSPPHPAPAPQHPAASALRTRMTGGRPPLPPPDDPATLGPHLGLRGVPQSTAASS

[14] = Metabolic stability in rat liver S9 fraction assessed as percent of compound remaining after 60 mins; format: ADME, tissue-based; conditions: read-out: Stability
[15] = molecular target: T4, Dual specificity tyrosine-phosphorylation-regulated kinase 3 (Homo sapiens) (UniProt O43781); conditions: 3 uM
T4 sequence (whole entry): T1 sequence (O43781 whole entry)

[16] = molecular target: Voltage-gated inwardly rectifying potassium channel KCNH2 (Homo sapiens, UniProt Q12809); assay: Inhibition of human ERG
Voltage-gated inwardly rectifying potassium channel KCNH2, sequence (Q12809 whole entry): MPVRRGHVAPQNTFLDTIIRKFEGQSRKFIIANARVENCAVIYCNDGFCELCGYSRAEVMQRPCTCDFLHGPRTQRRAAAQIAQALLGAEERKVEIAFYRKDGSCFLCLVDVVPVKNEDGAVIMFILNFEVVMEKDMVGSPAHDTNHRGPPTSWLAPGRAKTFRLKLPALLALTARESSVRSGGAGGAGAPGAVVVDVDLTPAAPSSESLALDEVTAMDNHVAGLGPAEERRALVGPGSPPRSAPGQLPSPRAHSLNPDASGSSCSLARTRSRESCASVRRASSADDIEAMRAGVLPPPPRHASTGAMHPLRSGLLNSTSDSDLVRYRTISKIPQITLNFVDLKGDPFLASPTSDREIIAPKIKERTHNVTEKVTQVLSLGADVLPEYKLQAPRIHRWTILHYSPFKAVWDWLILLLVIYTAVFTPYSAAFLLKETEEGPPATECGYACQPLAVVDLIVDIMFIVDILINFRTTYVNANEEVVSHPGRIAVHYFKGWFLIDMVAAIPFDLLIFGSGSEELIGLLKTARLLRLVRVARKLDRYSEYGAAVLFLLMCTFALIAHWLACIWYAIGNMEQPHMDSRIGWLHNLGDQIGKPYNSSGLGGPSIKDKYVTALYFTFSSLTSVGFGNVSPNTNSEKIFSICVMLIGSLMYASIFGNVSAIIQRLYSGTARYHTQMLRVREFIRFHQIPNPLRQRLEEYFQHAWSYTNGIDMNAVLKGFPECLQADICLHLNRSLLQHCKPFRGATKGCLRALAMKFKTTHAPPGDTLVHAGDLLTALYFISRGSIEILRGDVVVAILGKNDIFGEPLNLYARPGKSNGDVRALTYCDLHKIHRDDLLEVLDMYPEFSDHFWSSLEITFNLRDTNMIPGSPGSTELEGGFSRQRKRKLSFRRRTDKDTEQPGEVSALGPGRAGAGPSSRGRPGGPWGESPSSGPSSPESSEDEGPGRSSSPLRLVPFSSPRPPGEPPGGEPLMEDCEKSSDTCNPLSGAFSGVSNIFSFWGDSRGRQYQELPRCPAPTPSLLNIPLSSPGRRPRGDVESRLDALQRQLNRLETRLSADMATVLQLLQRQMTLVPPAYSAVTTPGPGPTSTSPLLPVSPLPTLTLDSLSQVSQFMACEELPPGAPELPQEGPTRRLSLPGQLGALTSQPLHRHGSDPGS

[17] = molecular target: T5, Phosphatidylinositol 5-phosphate 4-kinase type-2 gamma (Homo sapiens, UniProt Q8TBX8); assay: Inhibition of PIP4K2C in human HCT116 cell lysate after 1 hr by LC-MS/MS analysis relative to control
T5 sequence (Q8TBX8 whole entry): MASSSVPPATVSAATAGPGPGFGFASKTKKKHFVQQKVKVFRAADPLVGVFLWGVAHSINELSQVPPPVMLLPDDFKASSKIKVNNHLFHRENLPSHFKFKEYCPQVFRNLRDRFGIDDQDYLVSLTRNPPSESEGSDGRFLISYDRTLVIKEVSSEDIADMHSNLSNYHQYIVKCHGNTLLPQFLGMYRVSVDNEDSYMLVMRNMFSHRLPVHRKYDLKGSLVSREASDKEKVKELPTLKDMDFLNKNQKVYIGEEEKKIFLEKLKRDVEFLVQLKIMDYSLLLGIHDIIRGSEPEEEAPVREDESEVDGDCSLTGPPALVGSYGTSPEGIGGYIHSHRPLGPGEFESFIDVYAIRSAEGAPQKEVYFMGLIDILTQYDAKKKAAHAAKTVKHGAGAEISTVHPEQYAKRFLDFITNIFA

[18] = Volume of distribution at steady state in rat at 2 mg/kg, iv; format: ADME, organism-based; conditions: in vivo, read-out: Vdss
[19] = molecular target: Dual specificity tyrosine-phosphorylation-regulated kinase 1A (Homo sapiens, UniProt Q13627); assay: Inhibition of human full length GST-tagged DYRK1A expressed in baculovirus by Z'-LYTE assay
[20] = system: CAL-51; assay: Antiproliferative activity against human CAL51 cells assessed as reduction in cell viability incubated for 12 to 72 hrs followed by compound washout measured after 72 hrs by Cell-Titer Glo assay; format: functional, cell-based
Summary of the method: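 Cal-51 seeded at 3000 cells/well, dosed next day (0.2% DMSO final), triplicate wells; exposure at 37 °C, 5% CO2 for 6, 12, 24, 48 or 72 h, then three medium washes and culture in fresh medium up to 72 h post treatment; viability read by CellTiter-Glo luminescence.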

[21] = molecular target: T3, c-Jun N-terminal kinase, JNK; assay: Inhibition of JNK1/JNK2/JNK3 in human HCT116 cell lysate after 1 hr by LC-MS/MS analysis relative to control
[22] = system: CAL-51; assay: Antiproliferative activity against human CAL51 cells xenografted in SCID mouse assessed as tumor growth inhibition at 20 mg/kg, iv administered every 3 days for 16 days relative to control; format: functional; conditions: CAL-51, iv, read-out: TGI
Summary of the method: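 Mice bearing tumors of about 125 mm3 randomized (n = 8−10/group) and given compound intravenously at the listed doses and schedules. Tumors measured twice weekly by digital caliper on long and short axes; volume = width² × length/2.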

- IC50 [1]: 99 nM
- clearance [5]: 9.3 mL/min/kg
- inhibition [8]: > 80%
- Activity [9]: 26%
- Activity [10]: > 75%
- clearance [11]: 8.48 mL/min/kg
- remaining at 1 h [12]: 91%
- IC50 [13]: 157 nM
- remaining at 1 h [14]: 98%
- inhibition [15]: > 80%
- IC50 [17]: 1300 nM
- Vd [18]: 2.3 L/kg
- IC50 [19]: 104 nM
- IC50 [21]: 680 nM
SMILES: CNC(=O)c1ccc(Nc2nc(OC3CCCC3)c3c(-c4ccc5nc(C)oc5c4)c[nH]c3n2)c(OC)c1
- Activity [2]: Active
- Activity [3]: 5%
- Activity [4]: Non-Toxic
- Activity [6]: Non-Toxic
- Activity [7]: Active
- IC50 [16]: > 33000 nM
- Activity [20]: Active
- inhibition in vivo at 20 mg/kg [22]: 71%
